{
  "source": "ChEMBL document CHEMBL1926572",
  "about": "“Synthesis and evaluation of the substrate activity of C-6 substituted purine ribosides with E. coli purine nucleoside phosphorylase: palladium mediated cross-coupling of organozinc halides with 6-chloropurine nucleosides” (Eur J Med Chem, 2012)",
  "key": {"Escherichia coli": {"system": "Escherichia coli", "test": "Activity of Escherichia coli PNP assessed per mg of protein at 100 uM by UV spectrometric analysis", "in_short": "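Samples taken at several times; substrate and product resolved by C-18 HPLC (5–50% acetonitrile gradient, NH₄H₂PO₄ pH 4.5) with UV detection. Rate in nmoles/mg/h; mean of at least 2 measurements.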"}, "CCRF-CEM": {"system": "CCRF-CEM", "test": "Cytotoxicity against human CCRF-CEM cells after 72 hrs by coulter counting", "type": "functional, cell-based"}, "SNB-7": {"system": "SNB-7", "test": "Cytotoxicity against human SNB7 cells assessed as cell viability after 72 hrs by sulforhodamine B assay", "type": "functional, cell-based", "conditions": "SNB-7, 72 h", "in_short": "(§1)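 Cells plated and kept at 37 °C with a range of compound concentrations for 72 h of continuous exposure; viability by sulforhodamine B staining, absorbance at 570 nm; concentration inhibiting growth by 50% determined from a single experiment.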"}, "NCI-H23 [1]": {"system": "NCI-H23", "test": "Cytotoxicity against human NCI-H23 cells assessed as cell viability after 72 hrs by sulforhodamine B assay", "type": "functional, cell-based", "conditions": "NCI-H23, 72 h", "in_short": "as §1"}, "NCI-H23 [2]": {"system": "NCI-H23", "test": "Antitumor activity against human NCI-H23 cells xenografted in nude mouse assessed as tumor growth inhibition at maximum tolerated dose, ip qd for 9 consecutive days", "type": "functional, organism-based", "in_short": "(§2)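 NCI-H23 tumors grown on the flanks of nude mice; once tumors were about 200 mg, animals received 33, 50 or 75 mg/kg ip daily for 9 consecutive days; tumor growth and body weight followed.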"}, "CAKI-1": {"system": "CAKI-1", "test": "Cytotoxicity against human Caki1 cells assessed as cell viability after 72 hrs by sulforhodamine B assay", "type": "functional, cell-based", "conditions": "CAKI-1, 72 h", "in_short": "as §1"}, "PC-3": {"system": "PC-3", "test": "Cytotoxicity against human PC3 cells assessed as cell viability after 72 hrs by sulforhodamine B assay", "type": "functional, cell-based", "conditions": "PC-3, 72 h", "in_short": "as §1"}, "DLD-1": {"system": "DLD-1", "test": "Cytotoxicity against human DLD1 cells assessed as cell viability after 72 hrs by sulforhodamine B assay", "type": "functional, cell-based", "conditions": "DLD-1, 72 h", "in_short": "as §1"}, "LOX IMVI": {"system": "LOX IMVI", "test": "Cytotoxicity against human LOXIMVI cells assessed as cell viability after 72 hrs by sulforhodamine B assay", "type": "functional, cell-based", "in_short": "as §1"}, "NCI-H23 [3]": {"system": "NCI-H23", "test": "Antitumor activity against human NCI-H23 cells xenografted in nude mouse assessed as tumor growth inhibition at 33 to 75 mg/kg, ip qd for 9 consecutive days", "type": "functional, organism-based", "in_short": "as §2"}, "ZR-75-1": {"system": "ZR-75-1", "test": "Cytotoxicity against human ZR-75-1 cells assessed as cell viability after 72 hrs by sulforhodamine B assay", "type": "functional, cell-based", "conditions": "ZR-75-1, 72 h", "in_short": "as §1"}, "Mus musculus [4]": {"system": "Mus musculus", "test": "Toxicity in nude mouse xenografted with human NCI-H23 cells assessed as decrease in body weight at 75 mg/kg, ip qd for 9 consecutive days", "type": "organism-based", "parameters": "dose 75 mg/kg, route intraperitoneal; scale not given: the % may be the effect or the level left", "conditions": "in vivo", "in_short": "as §2"}, "Mus musculus [5]": {"system": "Mus musculus", "test": "Toxicity in nude mouse xenografted with human NCI-H23 cells assessed as mortality at 75 mg/kg, ip qd for 9 consecutive days", "type": "organism-based", "parameters": "dose 75 mg/kg, route intraperitoneal", "conditions": "in vivo", "in_short": "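NCI-H23 tumours grown subcutaneously on the flanks of nude mice. Dosing began once tumours reached about 200 mg: 33, 50 or 75 mg/kg given ip once daily for 9 consecutive days. Tumour growth, deaths and body-weight loss were recorded.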"}},
  "note": "The source made the active and inactive calls. The rule behind the calls is not given here.",
  "data": [
    {"smiles": "OC[C@H]1O[C@@H](n2cnc3c(C4CCCC4)ncnc32)[C@H](O)[C@@H]1O", "values": [
      {"measurement": "Activity", "setting": "Escherichia coli", "value": 42000, "unit": "nmol/h"},
      {"measurement": "IC50", "setting": "CCRF-CEM", "value": 16, "unit": "µM"}
    ]},
    {"smiles": "OC[C@H]1O[C@@H](n2cnc3c(C4CCC4)ncnc32)[C@H](O)[C@@H]1O", "values": [
      {"measurement": "Activity", "setting": "Escherichia coli", "value": 63000, "unit": "nmol/h"},
      {"measurement": "IC50", "setting": "CCRF-CEM", "value": 7, "unit": "µM"}
    ]},
    {"smiles": "CCCCc1ncnc2c1ncn2[C@@H]1O[C@H](CO)[C@@H](O)[C@H]1O", "values": [
      {"measurement": "Activity", "setting": "Escherichia coli", "value": 86000, "unit": "nmol/h"},
      {"measurement": "IC50", "setting": "CCRF-CEM", "value": 49, "unit": "µM"}
    ]},
    {"smiles": "CC(C)Cc1ncnc2c1ncn2[C@@H]1O[C@H](CO)[C@@H](O)[C@H]1O", "values": [
      {"measurement": "Activity", "setting": "Escherichia coli", "value": 79000, "unit": "nmol/h"},
      {"measurement": "IC50", "setting": "CCRF-CEM", "value": "> 130", "unit": "µM"}
    ]},
    {"smiles": "Cc1ncnc2c1ncn2[C@@H]1O[C@H](CO)[C@@H](O)[C@H]1O", "values": [
      {"measurement": "Activity", "setting": "Escherichia coli", "value": 84000, "unit": "nmol/h"},
      {"measurement": "IC50", "setting": "CCRF-CEM", "value": 0.02, "unit": "µM"}
    ]},
    {"smiles": "OC[C@H]1O[C@@H](n2cnc3c(-c4cccs4)ncnc32)[C@H](O)[C@@H]1O", "values": [
      {"measurement": "Activity", "setting": "Escherichia coli", "value": 9900, "unit": "nmol/h"},
      {"measurement": "IC50", "setting": "SNB-7", "value": 10, "unit": "µM"},
      {"measurement": "IC50", "setting": "NCI-H23 [1]", "value": 0.6, "unit": "µM"},
      {"measurement": "growth inhibition (GI)", "setting": "NCI-H23 [2]", "value": "inactive"},
      {"measurement": "IC50", "setting": "CAKI-1", "value": 30, "unit": "µM"},
      {"measurement": "IC50", "setting": "PC-3", "value": 0.9, "unit": "µM"},
      {"measurement": "IC50", "setting": "CCRF-CEM", "value": 0.09, "unit": "µM"},
      {"measurement": "IC50", "setting": "DLD-1", "value": 0.9, "unit": "µM"},
      {"measurement": "IC50", "setting": "LOX IMVI", "value": 0.3, "unit": "µM"},
      {"measurement": "growth inhibition (GI)", "setting": "NCI-H23 [3]", "value": "inactive"},
      {"measurement": "IC50", "setting": "ZR-75-1", "value": 0.3, "unit": "µM"},
      {"measurement": "Activity", "setting": "Mus musculus [4]", "value": 14, "unit": "%"}
    ]},
    {"smiles": "Cc1ncnc2c1ncn2[C@H]1C[C@H](O)[C@@H](CO)O1", "values": [
      {"measurement": "Activity", "setting": "Escherichia coli", "value": 461000, "unit": "nmol/h"}
    ]},
    {"smiles": "CCCc1ncnc2c1ncn2[C@@H]1O[C@H](CO)[C@@H](O)[C@H]1O", "values": [
      {"measurement": "Activity", "setting": "Escherichia coli", "value": 72000, "unit": "nmol/h"},
      {"measurement": "IC50", "setting": "CCRF-CEM", "value": 6.8, "unit": "µM"}
    ]},
    {"smiles": "CCc1ncnc2c1ncn2[C@@H]1O[C@H](CO)[C@@H](O)[C@H]1O", "values": [
      {"measurement": "Activity", "setting": "Escherichia coli", "value": 69000, "unit": "nmol/h"},
      {"measurement": "IC50", "setting": "CCRF-CEM", "value": 0.72, "unit": "µM"}
    ]},
    {"smiles": "OC[C@H]1O[C@@H](n2cnc3c(C4CC4)ncnc32)[C@H](O)[C@@H]1O", "values": [
      {"measurement": "Activity", "setting": "Escherichia coli", "value": 51000, "unit": "nmol/h"},
      {"measurement": "IC50", "setting": "SNB-7", "value": 33, "unit": "µM"},
      {"measurement": "IC50", "setting": "NCI-H23 [1]", "value": 1, "unit": "µM"},
      {"measurement": "growth inhibition (GI)", "setting": "NCI-H23 [2]", "value": "inactive"},
      {"measurement": "IC50", "setting": "CAKI-1", "value": "> 200", "unit": "µM"},
      {"measurement": "IC50", "setting": "PC-3", "value": 67, "unit": "µM"},
      {"measurement": "IC50", "setting": "CCRF-CEM", "value": 1, "unit": "µM"},
      {"measurement": "IC50", "setting": "DLD-1", "value": 170, "unit": "µM"},
      {"measurement": "IC50", "setting": "LOX IMVI", "value": "> 200", "unit": "µM"},
      {"measurement": "growth inhibition (GI)", "setting": "NCI-H23 [3]", "value": "inactive"},
      {"measurement": "IC50", "setting": "ZR-75-1", "value": 23, "unit": "µM"},
      {"measurement": "Activity", "setting": "Mus musculus [5]", "value": "Toxic"}
    ]},
    {"smiles": "OC[C@H]1O[C@@H](n2cnc3c(-c4ccccc4)ncnc32)[C@H](O)[C@@H]1O", "values": [
      {"measurement": "Activity", "setting": "Escherichia coli", "value": 21000, "unit": "nmol/h"},
      {"measurement": "IC50", "setting": "SNB-7", "value": 31, "unit": "µM"},
      {"measurement": "IC50", "setting": "NCI-H23 [1]", "value": 1.2, "unit": "µM"},
      {"measurement": "IC50", "setting": "CAKI-1", "value": 31, "unit": "µM"},
      {"measurement": "IC50", "setting": "PC-3", "value": 1.2, "unit": "µM"},
      {"measurement": "IC50", "setting": "CCRF-CEM", "value": 0.62, "unit": "µM"},
      {"measurement": "IC50", "setting": "DLD-1", "value": 6, "unit": "µM"},
      {"measurement": "IC50", "setting": "LOX IMVI", "value": 6.2, "unit": "µM"},
      {"measurement": "IC50", "setting": "ZR-75-1", "value": 1.2, "unit": "µM"}
    ]},
    {"smiles": "Cc1ncnc2c1ncn2[C@@H]1O[C@H](CO)[C@@H](O)[C@@H]1O", "values": [
      {"measurement": "Activity", "setting": "Escherichia coli", "value": 14, "unit": "nmol/h"},
      {"measurement": "IC50", "setting": "CCRF-CEM", "value": "> 130", "unit": "µM"}
    ]},
    {"smiles": "Nc1ncnc2c1ncn2[C@@H]1O[C@H](CO)[C@@H](O)[C@H]1O", "values": [
      {"measurement": "Activity", "setting": "Escherichia coli", "value": 398000, "unit": "nmol/h"}
    ]},
    {"smiles": "Nc1nc(F)nc2c1ncn2[C@@H]1O[C@H](CO)[C@@H](O)[C@@H]1O", "values": [
      {"measurement": "Activity", "setting": "Escherichia coli", "value": 1300, "unit": "nmol/h"}
    ]}
  ]
}
